Measured values reported in ChEMBL document CHEMBL1153988 (J Med Chem, 2009).
Active and inactive are the calls of the source. The calls are words filed in the database; no cut-off is given here.

Key:
Mus musculus [1] = assay: Anticonvulsant activity in CF1 albino mouse assessed as protection against scMet-induced seizures at 30 mg/kg, ip after 4 hrs; type: functional, organism-based; parameters: dose 30 mg/kg
How it was run: (§1)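 Adult male CF no. 1 albino mice (18-25 g) dosed intraperitoneally with compound suspended in 0.5% methylcellulose (0.01 mL/g). Convulsant challenge given subcutaneously as a 0.85% pentylenetetrazol solution in 0.9% saline. Read-out is animals protected over animals tested, with neurotoxicity scored in parallel.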

Mus musculus [2] = assay: Anticonvulsant activity in CF1 albino mouse assessed as protection against scMet-induced seizures at 300 mg/kg, ip after 0.5 hrs; type: functional, organism-based; parameters: dose 300 mg/kg; how it was run: as §1
Mus musculus [3] = assay: Anticonvulsant activity in CF1 albino mouse assessed as protection against scMet-induced seizures at 100 mg/kg, ip after 4 hrs; type: functional, organism-based; parameters: dose 100 mg/kg; how it was run: as §1
Rattus norvegicus [4] = assay: Anticonvulsant activity in albino Sprague-Dawley rat assessed as protection against maximal electroshock-induced seizures at 50 mg/kg, po after 1 hr; type: functional
How it was run: (§2)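 Adult male Sprague-Dawley albino rats (100-150 g) dosed orally with compound suspended in 0.5% methylcellulose (0.04 mL per 10 g). Maximal electroshock challenge at the stated time. Protection is scored in 25% steps as the fraction of animals protected, with neurotoxicity recorded in parallel.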

Mus musculus [5] = assay: Anticonvulsant activity in CF1 albino mouse assessed as protection against maximal electroshock-induced seizures at 30 mg/kg, ip after 4 hrs; type: functional, organism-based; parameters: dose 30 mg/kg
How it was run: (§3)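 Adult male CF no. 1 albino mice (18-25 g). Test compound suspended in 0.5% methylcellulose and given intraperitoneally at 0.01 mL/g body weight. Maximal electroshock challenge at the stated time. Read-out is the number of animals protected over the number tested; neurotoxicity is scored in parallel.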

Rattus norvegicus [6] = assay: Neurotoxicity in albino Sprague-Dawley rat at 50 mg/kg, po; type: toxicity, organism-based; parameters: dose 50 mg/kg, route oral; settings: in vivo
How it was run: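 Neurotoxicity was scored in male Sprague-Dawley albino rats (100-150 g) dosed orally with a suspension in 0.5% methylcellulose. The read-out was the fraction of animals showing neurotoxicity (minimal motor impairment).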

Rattus norvegicus [7] = assay: Anticonvulsant activity in albino Sprague-Dawley rat assessed as protection against scMet-induced seizures at 50 mg/kg, po after 30 mins; type: functional
How it was run: (§4)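 Male Sprague-Dawley albino rats (100-150 g) were given the compound orally as a suspension in 0.5% methylcellulose. Seizures were induced by subcutaneous pentylenetetrazol, dissolved in 0.9% saline as a 2.82% solution. The read-out was animals protected over animals tested.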

Mus musculus [8] = assay: Anticonvulsant activity in CF1 albino mouse assessed as protection against maximal electroshock-induced seizures at 100 mg/kg, ip after 4 hrs; type: functional, organism-based; parameters: dose 100 mg/kg; how it was run: as §3
Mus musculus [9] = assay: Anticonvulsant activity in CF1 albino mouse assessed as protection against scMet-induced seizures at 300 mg/kg, ip after 4 hrs; type: functional, organism-based; parameters: dose 300 mg/kg; how it was run: as §1
Rattus norvegicus [10] = assay: Anticonvulsant activity in albino Sprague-Dawley rat assessed as protection against maximal electroshock-induced seizures at 50 mg/kg, po after 30 mins; type: functional; how it was run: as §2
Rattus norvegicus [11] = assay: Anticonvulsant activity in albino Sprague-Dawley rat assessed as protection against maximal electroshock-induced seizures at 50 mg/kg, po after 15 mins; type: functional; how it was run: as §2
Mus musculus [12] = assay: Neurotoxicity in CF1 albino mouse at 300 mg/kg, ip after 4 hrs; type: toxicity, organism-based; parameters: dose 300 mg/kg, route intraperitoneal; settings: in vivo
How it was run: (§5)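 Male CF no. 1 albino mice (18-25 g) received a single ip dose as a suspension in 0.5% methylcellulose. The read-out was the number of animals showing neurotoxicity (minimal motor impairment) over the number tested.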

Mus musculus [13] = assay: Anticonvulsant activity in CF1 albino mouse assessed as protection against maximal electroshock-induced seizures at 300 mg/kg, ip after 0.5 hrs; type: functional, organism-based; parameters: dose 300 mg/kg; how it was run: as §3
Mus musculus [14] = assay: Anticonvulsant activity in CF1 albino mouse assessed as protection against maximal electroshock-induced seizures at 100 mg/kg, ip after 0.5 hrs; type: functional, organism-based; parameters: dose 100 mg/kg; how it was run: as §3
Mus musculus [15] = assay: Anticonvulsant activity in CF1 albino mouse assessed as protection against scMet-induced seizures at 100 mg/kg, ip after 0.5 hrs; type: functional, organism-based; parameters: dose 100 mg/kg; how it was run: as §1
Rattus norvegicus [16] = assay: Anticonvulsant activity in albino Sprague-Dawley rat assessed as protection against maximal electroshock-induced seizures at 50 mg/kg, po after 2 hrs; type: functional; how it was run: as §2
Mus musculus [17] = assay: Neurotoxicity in CF1 albino mouse at 30 mg/kg, ip after 4 hrs; type: toxicity, organism-based; parameters: dose 30 mg/kg, route intraperitoneal; settings: in vivo; how it was run: as §5
Mus musculus [18] = assay: Neurotoxicity in CF1 albino mouse at 30 mg/kg, ip after 0.5 hrs; type: toxicity, organism-based; parameters: dose 30 mg/kg, route intraperitoneal; settings: in vivo; how it was run: as §5
Mus musculus [19] = assay: Neurotoxicity in CF1 albino mouse at 300 mg/kg, ip after 0.5 hrs; type: toxicity, organism-based; parameters: dose 300 mg/kg, route intraperitoneal; settings: in vivo; how it was run: as §5
Rattus norvegicus [20] = assay: Anticonvulsant activity in albino Sprague-Dawley rat assessed as protection against scMet-induced seizures at 50 mg/kg, po after 1 hr; type: functional; how it was run: as §4
Rattus norvegicus [21] = assay: Anticonvulsant activity in albino Sprague-Dawley rat assessed as protection against scMet-induced seizures at 50 mg/kg, po after 2 hrs; type: functional; how it was run: as §4
Mus musculus [22] = assay: Anticonvulsant activity in CF1 albino mouse assessed as protection against maximal electroshock-induced seizures at 30 mg/kg, ip after 0.5 hrs; type: functional, organism-based; parameters: dose 30 mg/kg; how it was run: as §3
Mus musculus [23] = assay: Neurotoxicity in CF1 albino mouse at 100 mg/kg, ip after 4 hrs; type: toxicity, organism-based; parameters: dose 100 mg/kg, route intraperitoneal; settings: in vivo; how it was run: as §5
Mus musculus [24] = assay: Anticonvulsant activity in CF1 albino mouse assessed as protection against maximal electroshock-induced seizures at 300 mg/kg, ip after 4 hrs; type: functional, organism-based; parameters: dose 300 mg/kg; how it was run: as §3
Rattus norvegicus [25] = assay: Anticonvulsant activity in albino Sprague-Dawley rat assessed as protection against maximal electroshock-induced seizures at 50 mg/kg, po after 4 hrs; type: functional, organism-based; parameters: dose 50 mg/kg; how it was run: as §2
Rattus norvegicus [26] = assay: Anticonvulsant activity in albino Sprague-Dawley rat assessed as protection against scMet-induced seizures at 50 mg/kg, po after 4 hrs; type: functional; how it was run: as §4
Mus musculus [27] = assay: Anticonvulsant activity in CF1 albino mouse assessed as protection against scMet-induced seizures at 30 mg/kg, ip after 0.5 hrs; type: functional, organism-based; parameters: dose 30 mg/kg; how it was run: as §1
Rattus norvegicus [28] = organism: Rattus norvegicus; assay: Protective index, ratio of TD50 for albino Sprague-Dawley rat to ED50 for maximal electroshock-induced albino Sprague-Dawley rat seizure model; type: functional
How it was run: (§6)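 Protective index is the rat TD50 (minimal motor impairment) divided by the ED50 in the MES or sc pentylenetetrazol test. Male Sprague-Dawley rats were dosed orally in 0.5% methylcellulose, and both values came from probit analysis.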

Rattus norvegicus [29] = organism: Rattus norvegicus; assay: Protective index, ratio of TD50 for albino Sprague-Dawley rat to ED50 for scMet-induced albino Sprague-Dawley rat seizure model; type: functional; how it was run: as §6
Rattus norvegicus [30] = assay: Anticonvulsant activity in albino Sprague-Dawley rat assessed as protection against scMet-induced seizures at 50 mg/kg, po after 15 mins; type: functional; how it was run: as §4

In the case of CC1(C)C(C)(C)C1(F)C(=O)O, the Activity (Mus musculus [1]) is reported as “Non-toxic”, the Activity (Mus musculus [2]) is reported as “Toxic” and the Activity (Mus musculus [3]) is reported as “Non-toxic”. For the same compound, the Activity (Rattus norvegicus [4]) was “inactive”, the Activity (Mus musculus [5]) was “Non-toxic” and the Activity (Rattus norvegicus [6]) was “Not Active”. The Activity (Rattus norvegicus [7]) was “inactive”, the Activity (Mus musculus [8]) was “Non-toxic” and the Activity (Mus musculus [9]) was “Non-toxic”. The Activity (Rattus norvegicus [10]) was “inactive”, the Activity (Rattus norvegicus [11]) was “inactive” and the Activity (Mus musculus [12]) was “Non-toxic”. For the same compound, the Activity (Mus musculus [13]) was “Non-toxic”, the Activity (Mus musculus [14]) was “Non-toxic” and the Activity (Mus musculus [15]) was “Non-toxic”. The Activity (Rattus norvegicus [16]) was “inactive”, the Activity (Mus musculus [17]) was “Non-toxic” and the Activity (Mus musculus [18]) was “Non-toxic”. The Activity (Mus musculus [19]) was “Toxic”, the Activity (Rattus norvegicus [20]) was “inactive” and the Activity (Rattus norvegicus [21]) was “inactive”. For the same compound, the Activity (Mus musculus [22]) was “Non-toxic”, the Activity (Mus musculus [23]) was “Non-toxic” and the Activity (Mus musculus [24]) was “Non-toxic”. For the same compound, the Activity (Rattus norvegicus [25]) was “inactive”, the Activity (Rattus norvegicus [26]) was “inactive” and the Activity (Mus musculus [27]) was “Non-toxic”.
In the case of CC1(C)C(C(=O)NC(N)=O)C1(C)C [2,2,3,3-TETRAMETHYLCYCLOPROPANECARBONYLUREA], the PI (Rattus norvegicus [28]) is reported as 18.5 and the PI (Rattus norvegicus [29]) is reported as 5.9.
With CNC(=O)C1(F)C(C)(C)C1(C)C the Activity (Mus musculus [1]) was “Non-toxic”, the Activity (Mus musculus [2]) was “Non-toxic” and the Activity (Mus musculus [3]) was “Non-toxic”. For the same compound, the Activity (Mus musculus [5]) was “Non-toxic”, the Activity (Rattus norvegicus [6]) was 100% and the Activity (Rattus norvegicus [7]) was “inactive”. The Activity (Mus musculus [8]) was “Non-toxic”, the Activity (Mus musculus [9]) was “Non-toxic” and the Activity (Rattus norvegicus [30]) was “inactive”. For the same compound, the Activity (Mus musculus [12]) was “Non-toxic”, the Activity (Mus musculus [13]) was “Toxic” and the Activity (Mus musculus [14]) was “Non-toxic”. For the same compound, the Activity (Mus musculus [15]) was “Toxic”, the Activity (Mus musculus [19]) was “Toxic” and the Activity (Rattus norvegicus [20]) was “inactive”. For the same compound, the Activity (Rattus norvegicus [21]) was “inactive”, the Activity (Mus musculus [22]) was “Non-toxic” and the Activity (Mus musculus [23]) was “Non-toxic”. For the same compound, the Activity (Mus musculus [24]) was “Non-toxic”, the Activity (Rattus norvegicus [26]) was “inactive” and the Activity (Mus musculus [27]) was “Non-toxic”.
